Experimental data collected from several papers.
Compare with care: the assays were run in different laboratories.
Target: Fibroblast growth factor receptor 2 (FGFR2, Homo sapiens, UniProt P21802)

Cc1cc(C)c(-n2ccn3nc(-c4cccnc4)cc23)cc1NC(=O)c1cc(C#N)cc(S(F)(F)(F)(F)F)c1  remaining binding (cell-free assay; competition with immobilised ligand; 0.1 µM): 84.3%
O=C(NCCCN1CCOCC1)c1ccc(Nc2ncc(Cl)c(-c3ccc(Cl)s3)n2)cc1  remaining binding (binding; competition with immobilised ligand; 1 µM): 29%
Cc1c(C(=O)O)cc(-c2ccc(C3CCNCC3)cc2)c2ccc(-c3ccc(C(F)(F)F)cc3)cc12  remaining binding (cell-free assay; competition with immobilised ligand; 1 µM): 100%
O=C(c1ccc(Nc2nccc(-c3cc4ccccc4s3)n2)cc1)N1CCC(N2CCCC2)CC1  remaining binding (binding; competition with immobilised ligand; 1 µM): 77%
CC(C)(C)c1ccc(-c2nc(CBr)nn2-c2cccc(O)c2)cc1  remaining binding (cell-free assay; competition with immobilised ligand; 10 µM): 95%
N[C@H]1CCN(c2nccc(-c3cnn4ncccc34)n2)C1  remaining binding (binding; 1 µM): 92%
COc1ccc2cc(OCC3(C(=O)O)CN(C(=O)c4ccc(F)cc4)C3)ccc2c1  remaining binding (cell-free assay; competition with immobilised ligand; 1 µM): 100%
CN(C)c1nccc(-c2cnn3ncccc23)n1  remaining binding (binding; 1 µM): 100%
C[C@H](NC(=O)c1cnc2n1[C@](C)(Cc1ccc(C#N)cc1)C(=O)N2c1cc(Cl)c(F)c(Cl)c1)C(=O)NC1(c2ccccn2)CC1  remaining binding (cell-free assay; competition with immobilised ligand; 1 µM): 100%
COc1ccnn2ncc(-c3ccnc(N(C)C)n3)c12  remaining binding (binding; 1 µM): 100%
COc1ncc2cc3ccccc3nc2c1C#N  remaining binding (cell-free assay; competition with immobilised ligand; 5 µM): 93%
O=C(NCC1CCOCC1)c1n[nH]cc1NC(=O)c1c(F)cccc1F  remaining binding (binding; competition with immobilised ligand; 1 µM): 100%
CN(CCCC(F)(F)F)c1nccc(-c2cnn3ncccc23)n1  remaining binding (binding; 1 µM): 89%
C[C@@H](c1ccc(-n2cnc3c(N)ncnc32)cc1)N1CCc2nn(C)c(Cc3ccccc3)c2C1=O  remaining binding (binding; competition with immobilised ligand; 0.1 µM): 72%
C[C@@H]1CN(c2ccc3ncc(-c4ccc5[nH]nc(C6CC6)c5c4)n3n2)C[C@H](C)O1  remaining binding (binding; competition with immobilised ligand; 0.5 µM): 100%
CNC(=O)[C@@H]1CC[C@@H](n2c(-c3ccc4cnccc4c3)nc3ccc(C(=O)NCc4cccc(C(N)=O)c4)cc32)C1  remaining binding (binding; competition with immobilised ligand; 1 µM): 96%
C=CC(=O)N1CCC(C(=O)NCC(=O)N2CCN(c3nc(-c4cnc(N)nc4C(F)F)nc(N4CCOCC4)n3)CC2)CC1  remaining binding (binding; competition with immobilised ligand; 1 µM): 89%
c1cnn2ncc(-c3ccnc(N4CCC45COC5)n3)c2c1  remaining binding (binding; 1 µM): 100%
O=C(O)[C@H]1[C@H](Cn2nnc3ccccc3c2=O)CC[C@@H]1C(=O)c1ccc(OCCC2CCOCC2)cc1  remaining binding (cell-free assay; competition with immobilised ligand; 1 µM): 100%
N#Cc1ccccc1CSc1nnc2c(n1)[nH]c1ccccc12  remaining binding (binding; competition with immobilised ligand; 10 µM): 91%
CN1CCN(c2cnc3c(C4CCN(C(=O)c5ccc(OC(F)(F)F)cc5N)CC4)ncnc3c2)CC1  remaining binding (cell-free assay; competition with immobilised ligand; 1 µM): 100%
O=C(c1ccc(Nc2ncc(Cl)c(-c3ccc(Cl)s3)n2)cc1)N1CCC(N2CCCC2)CC1  remaining binding (binding; competition with immobilised ligand; 1 µM): 4.4%
C[C@@H]1CCN(c2nccc(-c3cnn4ncccc34)n2)C1  remaining binding (binding; 1 µM): 92%
Cn1nc(C(=O)NCc2ccc(C(=O)O)cc2)cc1-c1ccc2[nH]ccc2c1  remaining binding (cell-free assay; competition with immobilised ligand; 0.1 µM): 87%
CN(C)c1ncc(F)c(-c2cnn3ncccc23)n1  remaining binding (binding; 1 µM): 100%
C[C@H](c1ccc(F)cc1)N(Cc1cccc(C(=O)O)c1)C(=O)c1cnc2ccccc2c1  remaining binding (cell-free assay; competition with immobilised ligand; 1 µM): 74%
